Active and inactive are the calls of the source. The calls are words filed in the database; no cut-off is given here.
Experiments:
M14 [1] = experiment: Induction of apoptosis in human M14 cells overexpressing NCID assessed as early apoptotic cells by Annexin V-FITC/PI staining based flow cytometry (Rvb-0.43%); format: functional; details: dose 2 µM
M14 [2] = experiment: Antimigratory activity against human M14 cells overexpressing NICD at 2 uM by transwell assay; format: functional, cell-based
How it was run: (§1)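 Transwell assay in M14 or A375 cells cultured in high-glucose DMEM with 10% FBS and penicillin/streptomycin; NICD overexpression plasmid transfected with Lipofectamine 2000. Invasion inserts coated with Matrigel diluted 1:6 in serum-free 1640 medium and set at 37 °C for 4 h; migration inserts uncoated, 5000 cells seeded. Control cells received DMSO. Migrated or invaded cells counted.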

[3] = target: T1, Histone-lysine N-methyltransferase EHMT2 (Homo sapiens) (UniProt Q96KQ7); experiment: Inhibition of G9a in human M14 cells overexpressing NICD assessed as reduction in AKT phosphorylation at 2 uM by Western blot analysis; format: cell-based
T1 sequence (whole entry): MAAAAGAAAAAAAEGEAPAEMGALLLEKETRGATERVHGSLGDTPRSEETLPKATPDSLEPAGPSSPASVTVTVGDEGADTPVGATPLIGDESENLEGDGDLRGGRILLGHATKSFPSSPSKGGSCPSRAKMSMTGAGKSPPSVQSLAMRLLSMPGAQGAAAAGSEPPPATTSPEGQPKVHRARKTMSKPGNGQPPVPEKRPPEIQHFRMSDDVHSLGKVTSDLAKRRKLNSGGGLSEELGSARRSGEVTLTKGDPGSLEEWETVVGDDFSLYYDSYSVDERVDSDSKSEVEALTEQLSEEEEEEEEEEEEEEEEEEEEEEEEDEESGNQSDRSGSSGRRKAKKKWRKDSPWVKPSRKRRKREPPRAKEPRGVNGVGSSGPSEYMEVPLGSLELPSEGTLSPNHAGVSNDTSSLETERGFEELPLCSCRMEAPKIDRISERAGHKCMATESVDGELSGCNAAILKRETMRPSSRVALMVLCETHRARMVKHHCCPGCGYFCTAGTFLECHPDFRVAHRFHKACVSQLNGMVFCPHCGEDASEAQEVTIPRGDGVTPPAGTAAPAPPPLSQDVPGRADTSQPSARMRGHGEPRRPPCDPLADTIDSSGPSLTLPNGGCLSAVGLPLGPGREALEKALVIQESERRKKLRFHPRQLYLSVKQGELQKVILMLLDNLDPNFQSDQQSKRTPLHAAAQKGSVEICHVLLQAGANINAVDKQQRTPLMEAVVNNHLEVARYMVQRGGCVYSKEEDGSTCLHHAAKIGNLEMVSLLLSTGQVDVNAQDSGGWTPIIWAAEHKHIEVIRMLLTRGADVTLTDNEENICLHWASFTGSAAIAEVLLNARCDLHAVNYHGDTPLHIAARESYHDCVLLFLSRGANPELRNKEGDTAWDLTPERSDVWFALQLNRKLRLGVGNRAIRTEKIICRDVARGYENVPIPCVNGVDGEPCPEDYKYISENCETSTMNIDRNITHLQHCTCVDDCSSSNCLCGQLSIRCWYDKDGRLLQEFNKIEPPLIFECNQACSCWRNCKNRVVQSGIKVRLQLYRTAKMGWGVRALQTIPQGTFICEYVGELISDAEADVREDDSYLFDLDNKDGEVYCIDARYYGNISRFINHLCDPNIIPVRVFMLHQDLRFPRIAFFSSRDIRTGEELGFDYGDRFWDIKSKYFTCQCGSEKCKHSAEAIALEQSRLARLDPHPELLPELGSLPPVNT

M14 [4] = experiment: Antimigratory activity against human M14 cells at 2 uM by transwell assay; format: functional, cell-based; how it was run: as §1
A-375 [5] = experiment: Induction of apoptosis in human A-375 cells overexpressing NICD assessed as increase in cleaved Caspase-3 expression at 2 uM by Western blot analysis; format: functional, cell-based
[6] = target: T1, Histone-lysine N-methyltransferase EHMT2 (Homo sapiens); experiment: Inhibition of G9a in human A-375 cells overexpressing NICD assessed as reduction in AKT phosphorylation at 2 uM by Western blot analysis; format: cell-based
M14 [7] = experiment: Induction of apoptosis in human M14 cells assessed as necrotic cells at 2 uM by Annexin V-FITC/PI staining based flow cytometry (reference value: 1.34%); format: functional
A-375 [8] = experiment: Induction of apoptosis in human A-375 cells assessed as live cells at 2 uM by Annexin V-FITC/PI staining based flow cytometry (reference value: 95.1%); format: functional
A-375 [9] = experiment: Induction of apoptosis in human A-375 cells assessed as late apoptotic cells at 2 uM by Annexin V-FITC/PI staining based flow cytometry (reference value: 3.10%); format: functional
M14 [10] = experiment: Induction of apoptosis in human M14 cells assessed as increase in cleaved Caspase-3 expression at 2 uM by Western blot analysis; format: functional, cell-based
A-375 [11] = experiment: Antiinvasive activity against human A-375 cells at 2 uM by transwell assay; format: functional, cell-based; how it was run: as §1
M14 [12] = experiment: Induction of apoptosis in human M14 cells assessed as reduction in Bcl-2 expression at 2 uM by Western blot analysis; format: functional, cell-based
A-375 [13] = experiment: Antiproliferative activity against human A-375 cells overexpressing NICD assessed as reduction in cell proliferation at 2 uM by CCK-8 assay; format: functional, cell-based
How it was run: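 CCK8 proliferation assay. M14 or A375 cells, NICD plasmid-transfected where stated, were seeded at about 1000 cells per well, with 0.1% DMSO-treated cells as control. CCK8 reagent was added every 24 h and incubated 90 min at 37 °C, then OD read at 450 nm to build a proliferation curve. IC50 came from a dose-dependent viability series in A375.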

M14 [14] = experiment: Induction of apoptosis in human M14 cells overexpressing NCID assessed as necrotic cells by Annexin V-FITC/PI staining based flow cytometry (Rvb-1.34%); format: functional; details: dose 2 µM
A-375 [15] = experiment: Induction of apoptosis in human A-375 cells overexpressing […] assessed as live cells by Annexin V-FITC/PI staining based flow cytometry (Rvb-95.1%); format: functional; details: dose 2 µM
[16] = target: T1, Histone-lysine N-methyltransferase EHMT2 (Homo sapiens); experiment: Inhibition of G9a in human M14 cells assessed as decrease in Hes1 expression at 2 uM by Western blot analysis; format: cell-based
A-375 [17] = experiment: Antitumor activity against human A-375 cells xenografted in nude mouse assessed as tumor growth inhibition at 5 mg/kg, ip administered every other day for 10 days measured post-last dose by caliper method; format: functional, organism-based; details: time 10.0 day
How it was run: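 Male nude mice, 6 weeks old, were given A375 cells (2X 106) subcutaneously. After one week, animals with palpable xenografts were randomised into two groups: DMSO vehicle, or compound at 5 mg/kg i.p. every other day for 10 days. Tumour volume was measured, and body weight was monitored.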

[18] = target: T1, Histone-lysine N-methyltransferase EHMT2 (Homo sapiens); experiment: Inhibition of G9a in human A-375 cells assessed as decrease in H3K9me2 expression at 2 uM by Western blot analysis; format: cell-based
[19] = target: T1, Histone-lysine N-methyltransferase EHMT2 (Homo sapiens); experiment: Inhibition of G9a in human M14 cells assessed as decrease in Notch1 expression at 2 uM by Western blot analysis; format: cell-based
[20] = target: T1, Histone-lysine N-methyltransferase EHMT2 (Homo sapiens); experiment: Inhibition of G9a in human A-375 cells assessed as decrease in Notch1 expression at 2 uM by Western blot analysis; format: cell-based
M14 [21] = experiment: Induction of apoptosis in human M14 cells overexpressing NICD assessed as increase in cleaved Caspase-3 expression at 2 uM by Western blot analysis; format: functional, cell-based
[22] = target: T1, Histone-lysine N-methyltransferase EHMT2 (Homo sapiens); experiment: Inhibition of G9a in human M14 cells assessed as reduction in AKT phosphorylation at 2 uM by Western blot analysis; format: cell-based
M14 [23] = experiment: Induction of apoptosis in human M14 cells overexpressing NICD assessed as reduction in Bcl-2 expression at 2 uM by Western blot analysis; format: functional, cell-based
A-375 [24] = experiment: Induction of apoptosis in human A-375 cells assessed as necrotic cells at 2 uM by Annexin V-FITC/PI staining based flow cytometry (reference value: 1.34%); format: functional
A-375 [25] = experiment: Induction of apoptosis in human A-375 cells overexpressing […] assessed as early apoptotic cells by Annexin V-FITC/PI staining based flow cytometry (Rvb-0.43%); format: functional; details: dose 2 µM

For `COc1cc2c(NC3CCN(C(C)C)CC3)nc(N3CCC(F)(F)CC3)nc2cc1OCCCN1CCCC1`, the Activity (M14 [1]) was 0.75%, the Activity (M14 [2]) was “inactive” and the inhibition [3] was “inactive”. The Activity (M14 [4]) was “Active”, the Activity (A-375 [5]) was “inactive” and the inhibition [6] was “inactive”. The Activity (M14 [7]) was 0.27%, the Activity (A-375 [8]) was 89.8% and the Activity (A-375 [9]) was 5.17%. For the same compound, the Activity (M14 [10]) was “Active”, the Activity (A-375 [11]) was “Active” and the Activity (M14 [12]) was “Active”. The Activity (A-375 [13]) was “inactive”, the Activity (M14 [14]) was 0.76% and the Activity (A-375 [15]) was 94.9%. For the same compound, the inhibition [16] was “Active”, the TGI (A-375 [17]) was “Active” and the inhibition [18] was “Active”. The inhibition [19] was “Active”, the inhibition [20] was “Active” and the Activity (M14 [21]) was “inactive”. The inhibition [22] was “Active”, the Activity (M14 [23]) was “inactive” and the Activity (A-375 [24]) was 0.27%. For the same compound, the Activity (A-375 [25]) was 0.75%.

Reference: ChEMBL document CHEMBL5712912, “Abnormal overexpression of G9a in melanoma cells promotes cancer progression via upregulation of the Notch1 signaling pathway” (Aging (Albany NY), 2020)
